# Results as given in ChEMBL document CHEMBL1914440, “Discovery of potent, selective, and orally bioavailable alkynylphenoxyacetic acid CRTH2 (DP2) receptor antagonists for the treatment of allergic inflammatory diseases” (J Med Chem, 2011).
# Active and inactive are the calls of the source. No cut-off for these calls is given here.
# Experiments:
# [1] = biological target: T1, Prostaglandin D2 receptor 2 (Homo sapiens, UniProt Q9Y5Y4); test: Displacement of [3H]PGD2 from human CRTH2 expressed in chinese hamster CHO cells by liquid scintillation counting; type: cell-based
# T1 sequence (Q9Y5Y4 whole entry): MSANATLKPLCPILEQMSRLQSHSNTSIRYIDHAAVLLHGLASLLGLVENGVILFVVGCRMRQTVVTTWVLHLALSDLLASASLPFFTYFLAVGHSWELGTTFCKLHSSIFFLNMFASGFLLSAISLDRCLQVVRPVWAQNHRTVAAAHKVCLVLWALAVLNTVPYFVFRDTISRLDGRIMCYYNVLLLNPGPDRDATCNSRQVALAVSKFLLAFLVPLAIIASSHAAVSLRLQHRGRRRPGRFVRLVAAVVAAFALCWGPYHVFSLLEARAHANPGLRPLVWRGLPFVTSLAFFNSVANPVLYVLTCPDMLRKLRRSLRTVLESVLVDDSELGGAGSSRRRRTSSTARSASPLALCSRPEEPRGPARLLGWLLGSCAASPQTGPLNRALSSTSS
# Method in brief: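 Scintillation proximity competition assay: 2–5 μg human CRTH2 cell membranes, 1.5 nM [3H]PGD2, WGA-SPA beads, 10 mM HEPES/KOH pH 7.4, 10 mM MnCl2, protease inhibitors, 1% DMSO; 90 min, room temperature, shaking. Nonspecific binding defined with 1 μM PGD2. Ki by Cheng–Prusoff, mean of ≥3 independent dose–response experiments.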
# [2] = biological target: T2, Prostaglandin D2 receptor 2 (Homo sapiens) (UniProt Q9Y5Y4); test: Partial agonist activity at human CRTH2 expressed in chinese hamster CHO cells by cellular dielectric spectroscopy relative to PGD2; type: functional, cell-based
# T2 sequence (whole entry): T1 sequence (Q9Y5Y4 whole entry)
# Method in brief: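 CHO-CRTH2 cells seeded at 100000/well, grown 24 h at 37 °C, washed into HBSS/10 mM HEPES pH 7.4 with 1% DMSO; impedance recorded. Agonism: compound alone, 25 min read. Antagonism: PGD2 at EC80 added to cell–compound mixture, 25 min read. Run with 0.1% BSA.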
# [3] = AUC in BALB/c mouse at 5 mg/kg, po; type: ADME, organism-based; design: dose 5 mg/kg, route oral; conditions: plasma
# Method in brief: (§1)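 Mouse PK after a 5 mg/kg oral dose.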
# [4] = Clearance in BALB/c mouse at 5 mg/kg, po by LC/MS/MS analysis; type: ADME, organism-based; design: dose 5 mg/kg, route oral; conditions: in vivo
# [5] = Oral bioavailability in BALB/c mouse at 5 mg/kg by LC/MS/MS analysis; type: ADME, organism-based; conditions: in vivo; method in brief: as §1
# [6] = Apparent permeability across human Caco2 cells at 1 uM after 2 hrs by LC/MS/MS analysis; type: ADME, cell-based; conditions: Caco-2
# Mus musculus [7] = test: Antiinflammatory activity in BALB/c mouse contact hypersensitivity model assessed as inhibition of FITC-mediated ear swelling at 3 mg/kg, po administered 1 hr prior to and 7 hrs after the FITC-challenge measured 24 hrs after final dose; type: functional
# Method in brief: (§2)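 Female 9-week-old BALB/c mice sensitized on days 0 and 1 with 0.5% FITC in acetone/dibutyl phthalate (sham group: vehicle only). Right ear challenged on day 6 with 0.5% FITC. Compound given by oral gavage 1 h before and 7 h after challenge. Ear thickness measured before and 24 h after challenge. Reported as mean % inhibition ± SEM.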
# [8] = biological target: T1, Prostaglandin D2 receptor 2; test: Antagonist activity at human CRTH2 expressed in human CHO cells by cellular dielectric spectroscopy
# [9] = biological target: T3, Prostaglandin D2 receptor 2 (Mus musculus, UniProt Q9Z2J6); test: Displacement of [3H]PGD2 from mouse CRTH2 expressed in human HEK cells by liquid scintillation counting; type: cell-based, HEK293
# T3 sequence (Q9Z2J6 whole entry): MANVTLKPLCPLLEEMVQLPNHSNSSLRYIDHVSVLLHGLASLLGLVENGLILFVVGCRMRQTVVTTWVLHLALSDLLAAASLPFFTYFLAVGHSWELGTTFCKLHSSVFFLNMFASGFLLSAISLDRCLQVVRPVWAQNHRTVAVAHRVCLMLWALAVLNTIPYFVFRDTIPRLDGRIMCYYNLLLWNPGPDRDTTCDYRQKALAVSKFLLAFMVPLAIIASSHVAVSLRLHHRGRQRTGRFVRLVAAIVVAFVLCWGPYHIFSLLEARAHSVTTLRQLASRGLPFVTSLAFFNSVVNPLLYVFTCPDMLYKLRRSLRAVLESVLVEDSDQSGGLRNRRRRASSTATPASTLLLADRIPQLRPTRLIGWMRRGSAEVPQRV
# Method in brief: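 Mouse CRTH2 cDNA stably expressed in HEK293(EBNA) cells (hygromycin-selected) and membranes made by nitrogen cavitation. SPA competition uses 2–5 μg membranes, 1.5 nM [3H]PGD2, HEPES/KOH pH 7.4 with 10 mM MnCl2, 1% DMSO, 90 min at room temperature. Nonspecific binding defined with 1 μM PGD2. Ki by Cheng–Prusoff, ≥3 independent experiments.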
# Mus musculus [10] = test: Antiinflammatory activity in BALB/c mouse contact hypersensitivity model assessed as inhibition of FITC-mediated ear swelling at 10 mg/kg, po administered 1 hr prior to and 7 hrs after the FITC-challenge measured 24 hrs after final dose; type: functional; method in brief: as §2
# [11] = Percentage unbound in rat plasma; type: ADME, cell-free
# [12] = Half life in BALB/c mouse at 5 mg/kg, po by LC/MS/MS analysis; type: ADME, organism-based; design: dose 5 mg/kg, route oral; conditions: in vivo
# [13] = Intrinsic clearance in human liver microsomes assessed per mg of protein at 1 uM by LC/MS/MS analysis; type: ADME, Microsome
# Mus musculus [14] = test: Antiinflammatory activity in BALB/c mouse model assessed as inhibition of ovalbumin-induced eosinophil accumulation in bronchoalveolar lavage fluid at 30 mg/kg, po administered 1 hr prior to and 7 hrs after ovalbumin challenge for 3 days measured 8 hrs after final dose by cell counting; type: functional; conditions: Lung
# Method in brief: (§3)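 Compound given by oral gavage 1 h before and 7 h after each challenge. BAL taken 8 h after the last challenge. Total cells counted by hemocytometer; eosinophils counted on DiffQuik-stained cytospins. Reported as mean % inhibition ± SEM.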
# [15] = biological target: T1, Prostaglandin D2 receptor 2; test: Antagonist activity human CRTH2 expressed in chinese hamster CHO cells assessed as inhibition of PGD2-induced [35S]GTPgamma binding by liquid scintillation counting; type: functional, cell-based
# Method in brief: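 10 μg human CRTH2 membranes in 20 mM HEPES/KOH pH 7.4, 10 mM MgCl2, 10 μg/mL saponin, 3 μM GDP, 150 mM NaCl, 2% DMSO, 30 °C. Preincubated 10 min, then 0.15 nM [35S]GTPγS for 30 min; stopped by centrifugation. Antagonism tested against 80 nM PGD2. Nonspecific binding with 10 μM GTPγS. Run without BSA.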
# [16] = Intrinsic clearance in rat liver microsomes assessed per mg of protein at 1 uM by LC/MS/MS analysis; type: ADME, Microsome
# Mus musculus [17] = test: Antiinflammatory activity in BALB/c mouse contact hypersensitivity model assessed as inhibition of FITC-mediated ear swelling at 30 mg/kg, po administered 1 hr prior to and 7 hrs after the FITC-challenge measured 24 hrs after final dose; type: functional; method in brief: as §2
# [18] = Percentage unbound in mouse plasma; type: ADME, cell-free
# [19] = Half life in BALB/c mouse at 1 mg/kg, iv by LC/MS/MS analysis; type: ADME, organism-based; design: dose 1 mg/kg, route intravenous; conditions: in vivo
# Mus musculus [20] = test: Antiinflammatory activity in BALB/c mouse model assessed as inhibition of ovalbumin-induced eosinophil accumulation in bronchoalveolar lavage fluid at 3 mg/kg, po administered 1 hr prior to and 7 hrs after ovalbumin challenge for 3 days measured 8 hrs after final dose by cell counting; type: functional; conditions: Lung; method in brief: as §3
# [21] = Percentage unbound in human plasma; type: ADME, cell-free
# [22] = AUC in BALB/c mouse at 5 mg/kg, po by LC/MS/MS analysis; type: ADME, organism-based; design: dose 5 mg/kg, route oral; conditions: plasma
# Mus musculus [23] = test: Antiinflammatory activity in BALB/c mouse model assessed as inhibition of ovalbumin-induced eosinophil accumulation in bronchoalveolar lavage fluid at 10 mg/kg, po administered 1 hr prior to and 7 hrs after ovalbumin challenge for 3 days measured 8 hrs after final dose by cell counting; type: functional; conditions: Lung; method in brief: as §3
compound,measurement,setting,value
CCCS(=O)(=O)c1cccc(C#Cc2cc(-c3ccccc3)ccc2OCC(=O)O)c1,Ki,[1],19 nM
same,Emax,[2],68%
CCCS(=O)(=O)c1ccc(C)c(C#Cc2cc(C#N)ccc2OCC(=O)O)c1,Ki,[1],7 nM
same,Activity,[2],inactive
same,AUC,[3],1.37 µg·h/mL
same,CL/F,[4],1.1 L/h/kg
same,bioavailability,[5],24%
CCCS(=O)(=O)c1ccc(F)c(C#Cc2cc(Cl)ccc2OCC(=O)O)c1,"Papp at 2 h, 1 µM",[6],108 nm/s
same,inhibition in vivo at 3 mg/kg,Mus musculus [7],36%
same,IC50,[8],28 nM
same,Ki,[9],0.37 nM
same,Ki,[1],3.4 nM
same,AUC,[3],6.14 µg·h/mL
same,inhibition in vivo at 10 mg/kg,Mus musculus [10],54%
same,CL/F,[4],0.4 L/h/kg
same,fraction unbound,[11],0.004
same,half-life,[12],1.9 h
same,microsomal CLint at 1 µM,[13],12 µL/min/mg
same,inhibition in vivo at 30 mg/kg,Mus musculus [14],55%
same,IC50,[15],8 nM
same,microsomal CLint at 1 µM,[16],< 10 µL/min/mg
same,inhibition in vivo at 30 mg/kg,Mus musculus [17],48%
same,fraction unbound,[18],0.007
same,half-life,[19],2 h
same,inhibition in vivo at 3 mg/kg,Mus musculus [20],19%
same,fraction unbound,[21],0.01
same,AUC,[22],6.14 µg·h/mL
same,inhibition in vivo at 10 mg/kg,Mus musculus [23],27%
